Screens deposited in PubChem BioAssay by Broad Institute.
A selection: hits, their analogues and other compounds. The true share with any hit is near 2.2%.
PvdQ acylase: P. aeruginosa PvdQ acylase inhibitors, primary screen, biochemical, fluorescence, plate reader and imaging, single point; PvdQ acylase [Pseudomonas aeruginosa LESB58]; purified PvdQ acylase; inhibition, % at 10 µM; 340,000 compounds, 0.063% hits; AID 488965, 2010; in the data active = inhibition above about 30%, passing the limit was not always enough; inconclusive = no clear call, values can overlap the other calls
Env fusion inh: inhibitors of HIV-1 Env-driven cell-cell fusion, primary screen, HeLa-JRFL effector, CEM21 target cells, luciferase; AID 651610, 2012; 360,000 compounds, 1.1% hits; inhibition, % at 12.3 µM;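 active = mean replicate inhibition score of at least 50 and every replicate individually at or above 50; inconclusive = only one of the two criteria met; inactive = mean below 50 and not all replicates reaching 50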
ERp5 block: inhibitors of ERp5-driven insulin aggregation, primary screen, biochemical, turbidity, absorbance 650 nm, single point | Protein disulfide-isomerase A6 (Homo sapiens), Q15084 | 90 min | inhibition, % at 9.99 µM | 350,000 compounds, 0.05% hits;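 active = mean replicate inhibition above about 25%, with every replicate also reaching it, limit read from the data, passing the limit was not always enough; inconclusive = only one of those two criteria met; inactive = neither criterion met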
Target sequence (Q15084 whole entry, looked up): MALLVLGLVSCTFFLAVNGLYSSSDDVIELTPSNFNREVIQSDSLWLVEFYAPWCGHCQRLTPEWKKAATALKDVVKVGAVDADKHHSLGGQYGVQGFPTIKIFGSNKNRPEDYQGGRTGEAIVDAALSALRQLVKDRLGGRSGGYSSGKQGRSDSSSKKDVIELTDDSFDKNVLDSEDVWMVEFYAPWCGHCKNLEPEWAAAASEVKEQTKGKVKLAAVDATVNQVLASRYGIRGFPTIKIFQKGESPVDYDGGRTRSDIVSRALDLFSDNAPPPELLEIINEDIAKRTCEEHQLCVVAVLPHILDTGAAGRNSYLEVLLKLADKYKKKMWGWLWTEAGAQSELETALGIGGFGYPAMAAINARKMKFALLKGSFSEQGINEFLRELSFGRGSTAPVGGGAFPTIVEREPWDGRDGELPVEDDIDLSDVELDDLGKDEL
FN deposit inh: inhibitors of fibronectin matrix deposition, primary screen, AH1F cells, Alexa488-fibronectin fluorescence, plate reader; AH1F fibroblasts, overnight; 350,000 compounds, 0.086% hits; inhibition, % at 12.6 µM; AID 743247, 2014;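 active = mean inhibition across replicates of 30% or more, regardless of how many single replicates reach that level; inconclusive = mean under 30% yet at least half of replicates reach 30%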
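Test system: AH1F fibroblast monolayer depositing Alexa488-labelled fibronectin into matrix. Input: 10000 cells per well. Technique: fluorescence, ex 485 nm, em 525 nm. Buffer or medium: DMEM plus 2% serum, read in PBS. Timing: 1 h cell adhesion before compound, then overnight fibronectin incubation. Compound: single dose, pinned. Read-out basis: inhibition from reduced deposited-fibronectin fluorescence.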
rRNA inh HTS: reduced GFP signal of wild-type E. coli, primary screen, bacterial rRNA inhibitor project, GFP/RFP fluorescence, OD600, single point; 350,000 compounds, 1.6% hits; E. coli WT GFP vs humanized-ribosome RFP mutants, 24 h; hits give low values; DMSO median 0, no signal -100; GFP signal change (wild-type ribosome), % (test concentration not listed);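 active = significant combined selectivity score with lowered wild-type GFP, culture density cut under 30%, mutant RFP and density less affected; inactive = any of these conditions unmet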
PDI inh: inhibitors of human PDI, primary screen, biochemical, turbidity, single point, plate reader; Protein disulfide-isomerase (Homo sapiens), P07237; PDI insulin aggregation turbidity, A650, 90 min; inhibition, % at 10 µM; 350,000 compounds, 0.052% hits; AID 588391, 2011;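 active = mean inhibition across replicates of 30% or more, whatever share of single replicates reach that level; inconclusive = mean inhibition below 30% while every single replicate reaches 30%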
Large screens that a line does not name were inactive; [ ] = another dose, or the depositor's remark.

O=[N+]([O-])c1ccc(NC(=S)N2CCc3ccccc32)cc1	rRNA inh HTS -19 (no result: FN deposit inh)
Cn1c(=O)c2c(nc(SCC(=O)NCc3ccc4c(c3)OCO4)n2Cc2ccc(Cl)cc2)n(C)c1=O	Env fusion inh 106 (no result: ERp5 block, rRNA inh HTS)
CCCc1ccc(OCc2ccc(C(=O)O)o2)c(OC)c1	none (no result: Env fusion inh, ERp5 block, FN deposit inh, rRNA inh HTS)
O=C(CN1CCN(c2nc(-c3ccc(Cl)cc3)cs2)CC1)NCc1ccco1	Env fusion inh 60.3 (no result: ERp5 block, rRNA inh HTS)
COc1ccc(C2c3ccc4ccccc4c3Oc3ncn(CCCO)c(=N)c32)cc1 (configuration not stated)	none
CCN(CC)CCCNc1nc2ccccc2c2[nH]c3ccc(OC)cc3c12	PDI inh 60
O=C(O)C1C(c2ccccc2)C(C(=O)Oc2ccc(O)cc2)C1c1ccccc1 (configuration not stated)	PDI inh 46 (no result: ERp5 block, rRNA inh HTS)
C[C@H](CO)N1C[C@H](C)[C@H](CN(C)Cc2cncnc2)Oc2ncc(-c3ccc(F)cc3)cc2C1=O	none (no result: PvdQ acylase, PDI inh)
C[C@@H](NC(=O)C[C@@H]1CC[C@@H]2[C@H](COC[C@H](O)CN2Cc2cc(F)ccc2F)O1)c1ccccc1	none (no result: PvdQ acylase, PDI inh)
CCOc1ccc([C@@H]2CC=C(C(=O)O)CN2S(=O)(=O)c2ccc(C)cc2)cc1	rRNA inh HTS -26
Clc1ccccc1-c1nnc2sc(CCc3ccccc3)nn12	rRNA inh HTS -19 (no result: Env fusion inh, FN deposit inh)
COc1cc(O)c(C(CCN2CCCCC2)c2ccc(N(C)C)cc2)c(OC)c1 (configuration not stated)	Env fusion inh 57
COc1ccc2c3c(n(C)c2c1)[C@@H](CO)NCC31CN(S(=O)(=O)c2cccc(F)c2)C1	none (no result: PvdQ acylase, Env fusion inh, ERp5 block, FN deposit inh, PDI inh)
CCCC(=O)Nc1ccc2c(c1)C(=O)N(C)C[C@@H](OC)[C@H](C)CN(CC1CCOCC1)[C@@H](C)CO2	none (no result: PvdQ acylase, Env fusion inh, ERp5 block, PDI inh)
O=c1[nH]nc(Sc2ncnc3sccc23)n1CCc1ccccc1	Env fusion inh 64.3 (no result: ERp5 block, rRNA inh HTS)
O=C(COC(=O)c1ccc(O)cc1O)N=c1sccn1Cc1ccccc1Cl	none (no result: FN deposit inh)
COc1ccc(N(CC(=O)Nc2ccc(F)c(F)c2)S(=O)(=O)c2c(C)n[nH]c2C)cc1	rRNA inh HTS -26
Cc1ccccc1CC1(CO)CCCN(Cc2nc(-c3cccs3)oc2C)C1 (configuration not stated)	rRNA inh HTS -25
COc1cccc(-n2nnnc2SCC(=O)NCc2ccc3c(c2)OCO3)c1	rRNA inh HTS -21 (no result: Env fusion inh, FN deposit inh)
O=C(c1cccnc1)N1CC2(C1)[C@@H](c1ccccc1)[C@@H](CO)N2C(=O)C1CCC1	none (no result: PvdQ acylase, Env fusion inh, FN deposit inh, PDI inh)
COc1ccc(C[C@@H]2OC3(C=CC(=O)C=C3)O[C@H]2Cc2ccc(OC)cc2)cc1	PDI inh 67 (no result: Env fusion inh, ERp5 block, FN deposit inh, rRNA inh HTS)
Cc1noc(C)c1S(=O)(=O)Nc1ccc2c(c1)C(=O)N([C@H](C)CO)C[C@H](C)[C@H](CN(C)CC1CCCCC1)OCCCC[C@H](C)O2	none (no result: PvdQ acylase, FN deposit inh, PDI inh)
Cc1cc2nncn2c2ccccc12	none (no result: ERp5 block, rRNA inh HTS)
COc1ccc2c3c(n(C)c2c1)[C@@H](CO)NCC31CCN(C(C)=O)CC1	none (no result: PvdQ acylase, Env fusion inh, ERp5 block, FN deposit inh, PDI inh)
CCNC(=O)C[C@@H]1CC[C@@H]2[C@@H](COc3ccc(NS(C)(=O)=O)cc3C(=O)N2C)O1	none (no result: PvdQ acylase, PDI inh)
Cc1ccccc1-c1nn[nH]n1	none (no result: ERp5 block, rRNA inh HTS)
CC1CCCCN1c1ncnc(N)c1[N+](=O)[O-] (configuration not stated)	none
O=C(O)c1ccc(S(=O)(=O)N(Cc2ccc(F)cc2)C2CCCCC2)cc1	rRNA inh HTS -22
O=C1C=CC2(C=C1)O[C@H](Cc1ccccc1)[C@@H](Cc1ccccc1)O2	FN deposit inh 41, PDI inh 44
COc1cc2c(cc1OC)C(=O)N1[C@H]3c4ccccc4OC[C@@H]3[C@H](c3ccccc3)[C@]1(C)C(=O)N2	Env fusion inh 66
CCCNC(=O)N1C[C@@H]2[C@H](c3ccccc31)[C@H](CO)N2C(=O)NCCC	none (no result: PvdQ acylase, Env fusion inh, FN deposit inh, PDI inh)
O=C(C[C@H]1C=C[C@@H](NC(=O)NC2CCCCC2)[C@@H](CO)O1)NCc1ccc(F)cc1	none (no result: PvdQ acylase, PDI inh)
COc1ccc(NC(=O)Nc2ccc3c(c2)[C@H]2C[C@@H](CC(=O)N(C)C)O[C@H](CO)[C@H]2O3)cc1	none (no result: PvdQ acylase, Env fusion inh, PDI inh)
COc1ccc(NC(=O)CN(c2cc(C)cc(C)c2)S(=O)(=O)c2c(C)n[nH]c2C)cc1	none
O=C(c1ccco1)N1CCN(C(=S)Nc2cccc([N+](=O)[O-])c2)CC1	none
COc1ccc(S(=O)(=O)Nc2ccc3c(c2)CC(=O)N([C@H](C)CO)C[C@H](C)[C@H](CN(C)S(=O)(=O)c2cccs2)O3)cc1	Env fusion inh 62[16.7 µM] (no result: PvdQ acylase, PDI inh)
COc1ccc(Cc2nn3c(-c4ccccc4Br)nnc3s2)cc1	none (no result: Env fusion inh, FN deposit inh)
COc1cccc(S(=O)(=O)N(C)C[C@H]2Oc3cc(C#CCC(C)C)ccc3S(=O)(=O)N([C@@H](C)CO)C[C@H]2C)c1	Env fusion inh 71.3[16.7 µM] (no result: PvdQ acylase, PDI inh)
OCC1OC(n2cnc3c(NCc4ccco4)ncnc32)C(O)C1O (configuration not stated)	Env fusion inh 70
CCOC(=O)N1CCN(S(=O)(=O)c2ccc3c(c2)CC(C)N3C(C)=O)CC1 (configuration not stated)	rRNA inh HTS -46.2
CCN1C(=O)[C@H]2[C@@H](c3ccc(C)cc3)N3C(=O)N(c4cccc(Cl)c4)C(=O)[C@@]3(Cc3ccc(Cl)cc3)[C@H]2C1=O	Env fusion inh 58.8
O=C(NC(=S)N1CCOCC1)c1cn(-c2ccccc2)nc1-c1ccccc1	rRNA inh HTS -19.0
O=c1c2cc(Br)ccc2[nH]c(=S)n1Cc1ccccn1	none (no result: Env fusion inh)
COc1ccc(NC(=O)COC(=O)Cc2coc3cc(OC)ccc23)c(OC)c1	rRNA inh HTS -34
CN(Cc1ccccc1)C(=O)c1[nH]cnc1C(=O)NCc1ccc(CNC(=O)OC(C)(C)C)cc1	none
CCc1cc(/C(Cc2cscn2)=N\O)c(O)cc1O	none (no result: Env fusion inh, ERp5 block, FN deposit inh, rRNA inh HTS)
